In article PMC11234860 (Chemical Science, 2024):

What was measured:
[1] = biological target: T1, Siglec-15 (Siglec-15d1–d2-mVENUS) (Homo sapiens, UniProt Q6ZMC9); test: 19F T2 CPMG filtered NMR competitive displacement assay, Siglec-15; assay type: binding
T1 sequence (Q6ZMC9 20-263): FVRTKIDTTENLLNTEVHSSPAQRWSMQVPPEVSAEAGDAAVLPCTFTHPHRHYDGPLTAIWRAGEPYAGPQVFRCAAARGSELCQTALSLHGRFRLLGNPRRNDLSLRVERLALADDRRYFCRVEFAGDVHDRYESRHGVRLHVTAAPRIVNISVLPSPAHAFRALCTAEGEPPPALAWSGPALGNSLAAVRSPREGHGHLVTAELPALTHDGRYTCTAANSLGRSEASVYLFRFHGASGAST
Method in brief: (§1)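 Siglec-15 ECD (d1–d2, residues 20–263) fused to mVENUS, or Siglec-9 d1–d3 (residues 18–336) fused to human IgG1 Fc with C-terminal His6. Both transiently expressed in HEK293F and purified by Ni-NTA then SEC. Siglec-9 15 μM or Siglec-15 25 μM, with 10 equiv difluoroacetamide spy, titrated with increasing competitor equivalents. One decoupled 19F CPMG spectrum per sample (200 ms filter) at 600 MHz, 298 K, in 20 mM Tris pH 8, 300 mM NaCl, 10% D2O, with 100 μM TFA reference.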

[2] = biological target: Siglec-9 (Siglec-9d1–d3-Fc) (Homo sapiens, UniProt Q9Y336); test: 19F T2 CPMG filtered NMR competitive displacement assay, Siglec-9; assay type: binding
Siglec-9 (Siglec-9d1–d3-Fc), sequence (Q9Y336 18-336): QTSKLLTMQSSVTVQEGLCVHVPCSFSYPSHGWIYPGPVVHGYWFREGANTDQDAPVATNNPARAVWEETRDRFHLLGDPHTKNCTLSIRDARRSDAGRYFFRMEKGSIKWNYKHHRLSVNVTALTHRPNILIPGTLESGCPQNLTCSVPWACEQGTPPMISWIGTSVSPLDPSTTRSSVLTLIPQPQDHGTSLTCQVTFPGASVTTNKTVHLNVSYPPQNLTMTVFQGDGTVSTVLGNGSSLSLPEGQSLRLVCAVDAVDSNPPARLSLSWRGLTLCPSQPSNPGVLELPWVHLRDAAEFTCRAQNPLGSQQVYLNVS
Method in brief: as §1

[3] = read-out: lower KD limit, semiquantitative, from displacement

displacement of the spy molecule ([1]; 300 equivalents of competitor, Siglec-15 25 μM + 10 equiv diF α2,6SLN): 22%
Kd [1, 3]: ≥ 5 mM
displacement of the spy molecule ([2]; 320 equivalents of competitor, Siglec-9 15 μM + 10 equiv diF α2,6SLN): 21%
Kd [2, 3]: ≥ 3 mM
Substance: 6′-sialyl N-acetyl-D-lactosamine aminoethylglycoside [α2,6SLN]
